A selection: hits, their analogues and other compounds. The true share with any hit is near 1.6%.
TLR9-MyD88 inh – blocks human TLR9 binding to MyD88; Q9NR96+Q99836; CHO BLA complementation TLR9-MyD88, CCF4 FRET ratio; inhibition, % at 4.98 µM; 0.21% of 340,000 active; AID 504734;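 active means inhibition above the mean over all tested compounds plus 3 SD, cut at about 21% in these data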;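 further: 0% = DMSO only wells and 100% = clavulanate BLA inhibitor control wells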
SR-BI HDL uptake – blocks mouse SR-BI lipid uptake from DiI-HDL. ldlA[mSR-BI] CHO cells, DiI-HDL uptake fluorescence, 3 h. 0.96% of 320,000 active. AID 488896. Q61009. inhibition, % at 12.5 µM;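 active means mean replicate inhibition of at least 70% and a set share of replicates each scoring 70 or more; inconclusive means meets just one of the two criteria; inactive means fails both criteria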;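 further: 0% = median of neutral control wells and 100% = median of positive control wells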
NOD2-RIPK2 inh – NOD2-RIPK2 protein interaction inhibition. O43353. CHO BLA complementation NOD2-RIPK2, CCF4 ratio. inhibition, % at 4.98 µM. 0.38% of 360,000 active; in the data active means inhibition above about 21%;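 further: 0% = vehicle only and 100% = reference blocker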
Target sequence (O43353 whole entry, looked up): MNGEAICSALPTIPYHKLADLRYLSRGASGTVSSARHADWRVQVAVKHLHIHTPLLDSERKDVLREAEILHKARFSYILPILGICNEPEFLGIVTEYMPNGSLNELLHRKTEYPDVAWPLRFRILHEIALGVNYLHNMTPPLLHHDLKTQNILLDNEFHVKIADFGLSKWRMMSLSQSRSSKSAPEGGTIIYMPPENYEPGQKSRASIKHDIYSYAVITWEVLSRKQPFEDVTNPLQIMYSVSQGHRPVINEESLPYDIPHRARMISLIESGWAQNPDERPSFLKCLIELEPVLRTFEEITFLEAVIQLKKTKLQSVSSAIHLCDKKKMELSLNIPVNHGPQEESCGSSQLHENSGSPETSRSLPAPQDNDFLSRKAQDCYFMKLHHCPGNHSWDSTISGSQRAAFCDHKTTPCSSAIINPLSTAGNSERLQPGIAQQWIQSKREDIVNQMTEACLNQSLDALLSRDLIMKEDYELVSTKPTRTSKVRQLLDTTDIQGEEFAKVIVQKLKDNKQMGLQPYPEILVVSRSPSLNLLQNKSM
Hep lipid drop – modulators of hepatic lipid droplet formation; AML12 mouse hepatocytes, oleate lipid droplets, BODIPY imaging; inhibition, % at 6.5 µM; 0.4% of 240,000 active; AID 1656;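 active means lipid droplet intensity inhibited by at least 50%, with more than 500 cells counted; inconclusive means wells with under 300 cells, treated as cytotoxic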
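Material – mouse AML12 hepatocyte cell line, fixed after treatment · Compound dosing – one dose, 6.5 µM compound · Times – compound with oleate, overnight · Measured by – Image-based BODIPY and DAPI two-channel analysis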
TLR4 MyD88 comp – blocks binding of human TLR4 to MyD88. O00206+Q99836. HeLa CL3-4 TLR4/MyD88 BLA complementation, FRET ratio. inhibition, % at 8.4 µM. 0.18% of 200,000 active. AID 861; in the data active means inhibition above about 25%;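 further: 0% = vehicle and 100% = reference inhibitor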
SR-BI DiI-HDL act – SR-BI HDL lipid transfer activation | CHO ldlA[mSR-BI] cells, DiI-HDL uptake fluorescence, 3 h; 100 = double the neutral-control signal | activation, % at 12.5 µM | 0.096% of 320,000 active | AID 504775;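 active means mean replicate activation of at least 60% and every replicate at or above 60%; inconclusive means mean or all-replicate condition met, but not both; inactive means mean below 60% and not all replicates reaching 60%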;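 further: 0% = median plate neutral-control signal and 100% = twice that signal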
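Assay system: LDL receptor-deficient CHO ldlA cells overexpressing murine SR-BI / Medium: BSA-supplemented, HEPES-buffered Ham's F12, pH 7.4 / Probe or stimulus: DiI-labelled HDL at 10 µg/mL final / Timing: compound with DiI-HDL co-incubation, 3 h at 37 °C / Technique: bottom-read cell fluorescence after medium removal, ex 550/em 595 nm / Measure: HDL uptake via cellular fluorescence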
NOD2 RIPK2 conf – confirmation of human NOD2-RIPK2 interaction inhibitors; shares compounds with NOD2-RIPK2 inh; CHO cells, NOD2-RIPK2 BLA complementation, CCF4 FRET; inhibition, % at 4.98 µM; 70% of 1,200 active; AID 624370;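 active means mean inhibition across replicates above a set limit taken from the earlier primary screen, cut at about 21% in these data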;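 further: 0% = DMSO-only wells and the high end = clavulanate BLA-blocked wells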
NOD2 BLA counter – hits BLA reporter in NOD2-RIPK2 inhibitor counterscreen | shares compounds with NOD2-RIPK2 inh | inhibition, % at 4.98 µM | 57% of 1,200 active | AID 624371 | CHO BLA reporter, CCF4 FRET ratio;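 active means mean inhibition above the low-control mean inhibition plus three low-control SD, cut at about 11% in these data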;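 further: 0% = DMSO only wells and 100% = clavulanate high control wells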
* marks the source's active call; other numbers are inactive results; u = inconclusive; x = no result given.

SMILES	TLR9-MyD88 inh	SR-BI HDL uptake	NOD2-RIPK2 inh	Hep lipid drop	TLR4 MyD88 comp	SR-BI DiI-HDL act	NOD2 RIPK2 conf	NOD2 BLA counter
Cc1ccc(NC(=O)Cn2ncc(Cl)c(Cl)c2=O)cc1S(=O)(=O)N1CCCCC1	1.2	11.9	34.2*	x	x	-11.9	43.0*	10.5*
COc1ccc(OC)c2sc(N(CCN(C)C)C(=O)/C=C/c3cccs3)nc12	-13.3	5.8	21.1*	-15.4	x	-5.8	37.5*	8.3
CC[C@H]1CN2CCc3cc(OC)c(OC)cc3C2C[C@@H]1C[C@H]1NCCc2cc(OC)c(OC)cc21 (stereo partly specified)	2.5	3.9	22.6*	x	x	-3.9	27.4*	-7.8
O=C(CCCN1C(=O)/C(=C\c2cccs2)SC1=S)Nc1cccc(C(=O)O)c1	3.1	-0.6	23.6*	0.8	2.4	0.6	4.9	-4.1
O=C(O)c1cc(S(=O)(=O)NC(CO)C(O)c2ccc([N+](=O)[O-])cc2)ccc1Br (stereo unspecified)	3.7	-23.2	6.8	12.3	x	23.2	x	x
CCN(CC)c1ccc(C=C(c2nnnn2-c2ccc(C)cc2)c2nnnn2-c2ccc(C)cc2)cc1	18.8	7.6	22.0*	-65.3	18.5	-7.6	27.9*	34.1*
O=C1c2cccc3cc([N+](=O)[O-])cc(c23)C(=O)N1CC1CCCO1 (stereo unspecified)	9.3	-2.9	24.2*	x	x	2.9	20.6	10.2
CC(=O)Nc1ccc2sn(-c3ccccc3)c(=O)c2c1	5.2	x	30.2*	x	x	x	22.3*	-3.5
O=C1N/C(=C/c2ccc(N3CCOCC3)o2)C(=O)N1c1cccc(Cl)c1	11.0	56.9	33.4*	-15.3	11.2	-56.9	21.8*	8.6
O=C(Nc1ccc2c(c1)OCCO2)C(c1ccccc1)n1c(=O)c(-c2cc3ccccc3[nH]2)nc2ccccc21 (stereo unspecified)	x	x	48.2*	x	x	x	40.9*	63.6*
O=[N+]([O-])c1cc(Br)c(Nc2ccccc2)c([N+](=O)[O-])c1	8.9	0.7	41.0*	-2.4	x	-0.7	58.3*	-7.6
CCc1nc(NC(C)(C)C)c2cnn(-c3ccccc3)c2n1	6.2	24.5	12.9	6.1	x	-24.5	x	x
CCCCOc1ccc(C(=O)NCC(=O)NCCCn2nc(C)cc2C)cc1	-0.6	43.3	0.0	x	x	-43.3	x	x
CN(CC1COCCO1)c1nc2nonc2nc1N1CCSCC1 (stereo unspecified)	-15.7	-21.4	33.7*	-1.3	-23.5	21.4	-1.8	1.6
COc1ccc(Cl)cc1NC(=O)Cc1c(F)cccc1Cl	2.9	-0.5	21.5*	-12.2	-25.4	0.5	3.1	1.2
Cc1nnc2sc(-c3ccc(NC(=O)CSc4ccc(Cl)cc4)cc3)nn12	3.7	33.2	2.4	-0.2	15.2	-33.2	x	x
Cc1ccccc1OC(=O)c1cccc(S(=O)(=O)N2CCN(C)CC2)c1	3.9	7.8	-7.6	x	x	-7.8	x	x
Cc1cccc(NS(=O)(=O)c2ccc(-c3cnc(C4CC4)o3)cc2)c1C	2.2	9.7	26.0*	u	x	x	14.0	-0.6
COc1ccc(/C=C2/Sc3ccc(C(=O)NCCN4CCCCCC4)cc3NC2=O)cc1	2.2	39.4	23.6*	-4.9	x	-39.4	16.9	9.6
C(=Cc1c[nH]c2ccccc12)c1ccc2ccccc2n1	11.0	62.4	28.9*	x	x	-62.4	33.4*	46.8*
CCc1ccc(C(O)c2ncc(-c3ccccc3C(F)(F)F)[nH]2)cc1 (stereo unspecified)	x	x	11.4	x	x	x	x	x
CCOc1ccc(S(=O)(=O)Nc2ccc(C(=O)N(CC)CC(=O)NCc3cccs3)cc2)cc1	-7.7	x	-3.6	x	x	x	x	x
CCOC(=O)C1CCCN(S(=O)(=O)c2ccc3c4c(cccc24)C(=O)N3CC)C1 (stereo unspecified)	5.5	12.5	27.0*	x	x	x	25.2*	25.1*
COc1cc(C=C2C(=O)C=CC2=O)ccc1O	x	x	65.6*	x	x	x	93.2*	30.3*
Fc1ccc(C2=CC(c3ccco3)n3ncnc3N2)cc1 (stereo unspecified)	35.3*	2.2	35.6*	-1.6	-6.2	-2.2	2.9	12.5*
SMILES	TLR9-MyD88 inh	SR-BI HDL uptake	NOD2-RIPK2 inh	Hep lipid drop	TLR4 MyD88 comp	SR-BI DiI-HDL act	NOD2 RIPK2 conf	NOD2 BLA counter
C#CCN(C[C@@H]1[C@@H](OC(=O)NCc2ccccc2F)[C@@H](OC(=O)NCc2ccccc2F)Cn2c(=O)ccc(=O)n21)S(=O)(=O)c1ccc(C)cc1	-2.0	x	22.7*	x	x	x	21.5*	-3.0
Cc1cccc(NC(=O)CNC(=O)c2ccc3c(c2)OCO3)n1	-0.7	0.9	37.6*	x	x	-0.9	-6.4	2.1
NS(=O)(=O)c1ccc(NC(=O)c2ccc3c(c2)CCN3S(=O)(=O)c2ccccc2)cc1	-3.4	63.6	-17.2	6.0	x	-63.6	x	x
CC1(C)CC(=O)C(C=Nc2ccc(C(=O)c3ccccc3)cc2N=CC2=C(O)CC(C)(C)CC2=O)=C(O)C1	18.0	0.5	27.5*	-16.8	14.3	-0.5	-3.0	-2.6
CCn1c(SCC(=O)NC2CCS(=O)(=O)C2)nnc1-c1ccccc1 (stereo unspecified)	4.3	-21.5	-1.9	29.7	-6.0	21.5	x	x
CCc1cc(=O)oc2cc(OC(=O)CN3C(=O)NC4(CCCC4)C3=O)ccc12	-8.7	-21.7	-10.7	0.4	x	21.7	x	x
CCCCn1c(N)c(N(CC(C)C)C(=O)c2ccc(-c3ccc(C(C)=O)cc3)o2)c(=O)[nH]c1=O	-24.0	31.2	-3.3	x	x	-31.2	x	x
Cc1cc(C)c(S(=O)(=O)N(C)c2ccccc2)c(C)c1	-5.6	12.8	33.8*	-7.7	14.8	-12.8	-4.0	-2.0
COc1ccc(Cl)cc1NC(=O)CN(C)C(=O)Cc1ccsc1	-0.3	14.8	-0.4	x	x	-14.8	x	x
O=C(c1ccc(Br)cc1)C(CN1CCOCC1)c1ccccc1 (stereo unspecified)	14.5	13.1	25.6*	2.7	x	-13.1	26.7*	-2.9
N#C/C(=C/c1ccc(N2CCCCCC2)o1)c1cccc(F)c1	3.7	31.7	12.8	45.6	18.5	-31.7	x	x
COc1ccc(CNC(=O)CCCC(=O)n2nc(C)c3ccccc32)cc1	-7.5	1.9	4.1	-34.8	x	-1.9	x	x
C/C(=N\Nc1nc2ccccc2s1)c1cccs1	0.7	32.6	-9.7	5.6	-0.9	-32.6	x	x
COc1ccc(NC(=O)C(c2ccccc2F)n2c(=O)c(-c3cc4ccccc4[nH]3)nc3ccccc32)cc1 (stereo unspecified)	x	x	50.3*	x	x	x	46.6*	68.5*
COC(=O)c1c(-c2ccc(OC)cc2)sc2cc3c(cc12)OCO3	-15.5	11.9	-13.3	x	x	-11.9	x	x

Screens as filed in PubChem BioAssay.
